As usually defined, the MIC is the lowest concentration found to suppress growth. In general, IC50 refers to the concentration at which inhibition is half-maximal.

Data set [1] deals with Staphylococcus aureus. Description: Antibacterial activity against Staphylococcus aureus ATCC 29213 using 100 uL of test compound after 24 hrs by agar well diffusion method. Type of data set: functional. The essentials:
(§1)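 Agar well diffusion. Nutrient agar was spread with bacterial suspension at 1×10⁸ CFU/mL, and 10 mm wells were cut. Wells were loaded with compound solution made at 200 mg per 1 mL DMSO. Plates were incubated 24 h at 37 °C and inhibition zones were measured. DMSO served as the negative control.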
(Agar diffusion results depend on both activity and mobility in agar.)

In data set [2] the test system is Bacillus subtilis. Briefly: Antibacterial activity against Bacillus subtilis ATCC 6633 using 100 uL of test compound after 24 hrs by agar well diffusion method. Type of data set: functional. The essentials:
as §1

The test system of data set [3] is Priestia megaterium. Briefly: Antibacterial activity against Bacillus megaterium ATCC 9885 using 100 uL of test compound after 24 hrs by agar well diffusion method. Type of data set: functional. The essentials: as §1
Data set [4] has as its system Micrococcus luteus. Briefly: Antibacterial activity against Sarcina lutea using 100 uL of test compound after 24 hrs by agar well diffusion method. Type of data set: functional. The essentials: as §1
The subject of data set [5] is Klebsiella pneumoniae. Briefly: Antibacterial activity against Klebsiella pneumoniae ATCC 13883 using 100 uL of test compound after 24 hrs by agar well diffusion method. It is filed as functional. The essentials:
as §1

Data set [6] concerns Pseudomonas aeruginosa. Briefly: Antibacterial activity against Pseudomonas aeruginosa ATCC 27953 using 100 uL of test compound after 24 hrs by agar well diffusion method. Type of data set: functional. The essentials: as §1
Data set [7] concerns Escherichia coli. Description: Antibacterial activity against Escherichia coli ATCC 25922 using 100 uL of test compound after 24 hrs by agar well diffusion method. It is filed as functional. The essentials:
as §1

Data set [8] concerns Candida albicans. Description: Antifungal activity against Candida albicans NRRL Y-477 using 100 uL of test compound after 48 hrs by agar well diffusion method. Type of data set: functional. The essentials:
(§2)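 Agar well diffusion. Sabouraud dextrose agar was spread with yeast or fungal suspension at 1×10⁶ CFU/mL, and 10 mm wells were cut. Wells were loaded with compound solution made at 200 mg per 1 mL DMSO. Plates were incubated 48 h at 28 °C and inhibition zones were measured. DMSO served as the negative control.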

Data set [9] relates to Saccharomyces cerevisiae. Briefly: Antifungal activity against Saccharomyces cerevisiae using 100 uL of test compound after 48 hrs by agar well diffusion method. Type of data set: functional. The essentials:
as §2

Data set [10] deals with Aspergillus niger. Briefly: Antifungal activity against Aspergillus niger using 100 uL of test compound after 48 hrs by agar well diffusion method. It is filed as functional. The essentials:
as §2

For data set [11], the system named is Staphylococcus aureus. Briefly: Antibacterial activity against Staphylococcus aureus ATCC 29213 after 24 hrs by two fold serial dilution method. It is filed as functional.
The test system of data set [12] is Bacillus subtilis. Description: Antibacterial activity against Bacillus subtilis ATCC 6633 after 24 hrs by two fold serial dilution method. It is filed as functional. To be noted: ATCC 6633, 24 h.
Data set [13] concerns Priestia megaterium. Briefly: Antibacterial activity against Bacillus megaterium ATCC 9885 after 24 hrs by two fold serial dilution method. Type of data set: functional.
Data set [14] deals with Micrococcus luteus. Description: Antibacterial activity against Sarcina lutea after 24 hrs by two fold serial dilution method. Type of data set: functional.
The subject of data set [15] is Klebsiella pneumoniae. Description: Antibacterial activity against Klebsiella pneumoniae ATCC 13883 after 24 hrs by two fold serial dilution method. Type of data set: functional. To be noted: ATCC 13883, 24 h.
Data set [16] relates to Pseudomonas aeruginosa. Description: Antibacterial activity against Pseudomonas aeruginosa ATCC 27953 after 24 hrs by two fold serial dilution method. Type of data set: functional.
Data set [17] relates to Escherichia coli. Briefly: Antibacterial activity against Escherichia coli ATCC 25922 after 24 hrs by two fold serial dilution method. Conditions: ATCC 25922, 24 h. Type of data set: functional.
Data set [18] deals with Candida albicans. Briefly: Antifungal activity against Candida albicans NRRL Y-477 after 48 hrs by two fold serial dilution method. It is filed as functional. Summed up: (§3)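 Two-fold serial broth dilution in a suitable broth, run only on compounds giving inhibition zones of at least 16 mm. Final concentrations were […]. Each 5 mL received 0.1 mL inoculum and was incubated 48 h at 28 °C. MIC was the lowest concentration without growth.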

The subject of data set [19] is Saccharomyces cerevisiae. Briefly: Antifungal activity against Saccharomyces cerevisiae after 48 hrs by two fold serial dilution method. It is filed as functional. Summed up:
as §3

Data set [20] relates to Aspergillus niger. Briefly: Antifungal activity against Aspergillus niger after 48 hrs by two fold serial dilution method. Type of data set: functional. The essentials:
as §3

Data set [21] can be described thus: Antioxidant activity assessed as DPPH free radical scavenging activity by spectrophotometric assay. Type of data set: physicochemical. The essentials:
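Sample solutions at several concentrations were added to 0.004% DPPH in methanol and incubated 60 min in the dark. Absorbance was read at 517 nm against a blank. Inhibition % = (A_blank − A_sample)/A_blank × 100, where the control contained all reagents except the test compound.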

Molecules are shown by their SMILES. Values after ≈ are worked out from the molar mass of the structure shown. Active and inactive are the calls of the source. No cut-off for these calls is given here.

For the compound `CC(O)(Cc1cn(CC(=O)c2ccc(Br)cc2)nn1)c1ccc(S(=O)(=O)c2ccccc2)cc1` (stereo not drawn), the “diameter of the inhibition zone (DIZ)” value in data set [1] was 17 mm; in [2], 17 mm; in data set [5], 19 mm; in data set [6] it was 19 mm; in data set [7], 17 mm; in [8] it was 15 mm. The “diameter of the inhibition zone (DIZ)” value in [9] is 14 mm; in data set [10], 20 mm. In addition, the “diameter of the inhibition zone (DIZ)” value in [3] and in data set [4] was “inactive” each time. Further, the minimal inhibitory concentration (MIC) in data set [11] (ATCC 29213, 24 h) was found to be 200 µg/mL (≈ 370 µM); in [12], 200 µg/mL (≈ 370 µM); in data set [15] it was 200 µg/mL (≈ 370 µM); in data set [16] it was 200 µg/mL (≈ 370 µM); in [17] it was 200 µg/mL (≈ 370 µM); in data set [20], 200 µg/mL (≈ 370 µM). Also, the MIC entry in [13], in data set [14], in [18] and in data set [19] was “inactive” each time. For the same compound, the IC50 in data set [21] came to 800 µg/mL (≈ 1480 µM).

Consider `O=C(Cn1cc(CC(O)c2ccc(S(=O)(=O)c3ccccc3)cc2)nn1)c1ccccc1` (stereo not drawn), for which the “diameter of the inhibition zone (DIZ)” value in data set [1] is 14 mm; in [2] it was 19 mm; in data set [4], 20 mm; in [5] it was 22 mm; in [6] it was 20 mm; in data set [7] it was 17 mm. The “diameter of the inhibition zone (DIZ)” value in [8] is listed as 12 mm; in data set [10], 29 mm. The “diameter of the inhibition zone (DIZ)” value in data set [3] and in data set [9] was “inactive” in each case. In addition, the MIC entry in data set [11], in data set [13], in data set [18] and in [19] was “inactive” throughout. The MIC in data set [12] came to 200 µg/mL (≈ 447 µM); in [14] it was 200 µg/mL (≈ 447 µM); in data set [15], 200 µg/mL (≈ 447 µM); in data set [16], 200 µg/mL (≈ 447 µM); in [17] it was 200 µg/mL (≈ 447 µM); in data set [20] it was 100 µg/mL (≈ 223 µM). For the same compound, the IC50 in [21] was determined as 425 µg/mL (≈ 950 µM).

For `O=C(Cn1cc(COC(Cc2cn(CC(=O)c3ccccc3)nn2)c2ccc(S(=O)(=O)c3ccccc3)cc2)nn1)c1ccccc1` (stereo not drawn), the “diameter of the inhibition zone (DIZ)” value amounted to 24 mm in data set [1]; 17 mm in data set [2]; 20 mm in data set [3]; 24 mm in [4]; 15 mm in data set [5]; 23 mm in [6]. Moreover, the “diameter of the inhibition zone (DIZ)” value is listed as 20 mm in [7], 23 mm in [8], 22 mm in [9] and 20 mm in data set [10]. Further, the MIC amounted to 100 µg/mL (≈ 155 µM) in data set [11] (ATCC 29213, 24 h); 200 µg/mL (≈ 309 µM) in data set [12]; 200 µg/mL (≈ 309 µM) in [13] (ATCC 9885, 24 h); 100 µg/mL (≈ 155 µM) in data set [14]; 100 µg/mL (≈ 155 µM) in [15]; 100 µg/mL (≈ 155 µM) in data set [16]. Moreover, the minimal inhibitory concentration (MIC) in data set [17] turned out to be 200 µg/mL (≈ 309 µM); in data set [18] (NRRL Y-477, 48 h) it was 200 µg/mL (≈ 309 µM); in data set [19], 200 µg/mL (≈ 309 µM); in data set [20] it was 200 µg/mL (≈ 309 µM). Besides, the concentration for half-maximal inhibition (IC50) in [21] stood at 175 µg/mL (≈ 271 µM).

These data come from ChEMBL document CHEMBL3351505, “Ultrasound-assisted synthesis of novel 1,2,3-triazoles coupled diaryl sulfone moieties by the CuAAC reaction, and biological evaluation of them as antioxidant and antimicrobial agents” (Eur J Med Chem, 2014).
